Test [1] can be described thus: Inhibitory concentration of [3H]- nitrendipine binding against guinea pig cerebral cortex membrane. Type of test: functional, tissue-based, Cavia porcellus. The essentials: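 Guinea pig cerebral cortex membranes (washed pellets, stored in liquid nitrogen), 200 μg protein, incubated under sodium light for 90 min at 25 °C in 50 mmol Tris-HCl pH 7.4 with 0.5 nmol [3H]nitrendipine and various compound concentrations (DMSO). Filtration and scintillation counting; 1 μM nifedipine defined specific binding.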

A further test is filed under the species Rattus norvegicus. Put plainly: Inhibition of [Ca2+] induced contraction of K+ depolarized rat aorta by 50%. Type of test: functional. The essentials:
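Spirally cut thoracic aorta strips from male Wistar rats were held in modified Krebs solution at 37 °C, gassed with 95% O2/5% CO2. Ca2+-induced contraction was measured after K+ depolarization. The value is the molar concentration blocking contraction by 50%, given as mean ± SE of 3–6 determinations.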

The species named for test [2] is Cavia porcellus. Kind of test: Inhibition of [3H]nitrendipine binding to L-type calcium channel of guinea pig cerebral cortex membrane at 10e-5 M. Type of test: functional, tissue-based.
Test [3] is filed under the species Cavia porcellus. Put plainly: Stimulatory concentration of [3H]nitrendipine binding to L-type calcium channel of guinea pig cerebral cortex membrane at 10e-6 M. Type of test: functional, tissue-based.
Test [4] is filed under the species Cavia porcellus. Put plainly: Molar concentration needed to […] by 50% of maximal stimulation. Type of test: functional.

Here are results for 34 molecules from ChEMBL document CHEMBL1126689, “Novel heterocyclic analogues of the new potent class of calcium entry blockers: 1-[[4-(aminoalkoxy)phenyl]sulfonyl]indolizines” (J Med Chem, 1993).

As usually defined, the IC50 is the concentration at which inhibition is half-maximal. Read a low IC50 as greater potency. For the molecule `COc1cc(CCN(C)CCCOc2ccc(S(=O)(=O)c3c(C(C)C)oc4ccccc34)cc2)cc(OC)c1OC`, the values for the half-inhibitory concentration (IC50) (in test [1]; in the test listed under Rattus norvegicus) were 0.59 nM and 5.8 nM, respectively. For the molecule `COC(=O)C1=C(C)NC(C)=C(C(=O)OC)C1c1ccccc1[N+](=O)[O-]` [NIFEDIPINE], in test [1], the IC50 is 2.5 nM.

Turning to `COc1ccc(CCN(C)CCCOc2ccc(S(=O)(=O)c3c(C(C)C)cc4ccccn34)cc2)cc1OC`, the IC50 in test [1] came to 0.22 nM; in the test filed under Rattus norvegicus, 5.9 nM. As for `COc1cc(CCN(C)CCCOc2ccc(S(=O)(=O)c3c(C(C)C)c4ccccc4n3C)cc2)cc(OC)c1`, the IC50 turned out to be 0.093 nM in test [1] and 16.4 nM in the test listed under Rattus norvegicus.

As for `COc1ccc(CCN(C)CCCOc2ccc(S(=O)(=O)c3c(C(C)C)c4ccccc4n3C)cc2)cc1OC`, the IC50 in test [1] stood at 0.072 nM; in the test filed under Rattus norvegicus it was 3.7 nM. The corresponding values for `COc1ccc(CCN(C)CCCOc2ccc(S(=O)(=O)c3c(C(C)C)n(C)c4ccccc34)cc2)cc1OC` are 1.1 nM and 4.3 nM. For `CC(C)c1occc1S(=O)(=O)c1ccc(OCCCNC(C)(C)C)cc1`, in that order: 244 nM and 235 nM. The corresponding values for `CC(C)c1cc2ccccn2c1S(=O)(=O)c1ccc(OCCCNC(C)(C)C)cc1` are 12 nM and 32.9 nM. Take `CCCCN(CCCC)CCCOc1ccc(S(=O)(=O)c2c(C(C)C)n(C)c3ccccc23)cc1`: the IC50 turned out to be 11 nM in test [1] and 24.1 nM in the test listed under Rattus norvegicus. For `COc1ccc(CN(C)CCCOc2ccc(S(=O)(=O)c3c(C(C)C)oc4ccccc34)cc2)cc1OC`, in that order: 1.9 nM and 14.3 nM. In general, inhibition refers to the percentage by which the read-out fell short of the control. On to `CCCCN(CCCC)CCCOc1ccc(S(=O)(=O)c2c[nH]nc2C(C)C)cc1`, for which, in the test filed under Cavia porcellus [2], the inhibition came out at 6%. This molecule also returned a half-inhibitory concentration (IC50) in the test filed under Rattus norvegicus of 5060 nM. Turning to `COc1ccc(CCN(C)CCCOc2ccc(S(=O)(=O)c3c(C(C)C)nn4ccccc34)cc2)cc1OC`, the values for the IC50 (in test [1]; in the test listed under Rattus norvegicus) were 2.6 nM and 18.8 nM, respectively. For `COc1cc(CCN(C)CCCOc2ccc(S(=O)(=O)c3c(C(C)C)c4ccccc4n3C)cc2)cc(OC)c1OC`, in that order: 0.28 nM and 1.9 nM. Turning to `CCCCN(CCCC)CCCOc1ccc(S(=O)(=O)c2ccoc2C(C)C)cc1`, the IC50 was 186 nM in test [1] and 119 nM in the test listed under Rattus norvegicus. For `CCCCN(CCCC)CCCOc1ccc(S(=O)(=O)c2c(C(C)C)[nH]c3ccccc23)cc1`, in that order: 110 nM and 55.1 nM. The corresponding values for `COc1ccc(CN(C)CCCOc2ccc(S(=O)(=O)c3c(C(C)C)n(C)c4ccccc34)cc2)cc1OC` are 1 nM and 3.7 nM. On to `CCCCN(CCCC)CCCOc1ccc(S(=O)(=O)c2c(C(C)C)nn3ccccc23)cc1`, for which the IC50 in the test filed under Rattus norvegicus was found to be 31.1 nM. In the case of `COc1ccc(CCN(C)CCCOc2ccc(S(=O)(=O)c3c[nH]nc3C(C)C)cc2)cc1OC`, the Stimulation in the test listed under Cavia porcellus [3] amounted to 38%. For the same molecule, in the test listed under Rattus norvegicus, the midpoint of inhibition, the IC50, lay at 1720 nM. In test [1], `COc1ccc(CCN(C)CCCOc2ccc(S(=O)(=O)c3c(C(C)C)cn4ccccc34)cc2)cc1OC` [FANTOFARONE] displayed an IC50 of 0.61 nM. Still for that read-out and setting: as for `COc1ccc(CCN(C)CCCC(C#N)(c2ccc(OC)c(OC)c2)C(C)C)cc1OC` (stereo unspecified), the figure is 38 nM. As for `CC(C)c1c(S(=O)(=O)c2ccc(OCCCNC(C)(C)C)cc2)c2ccccc2n1C`, the IC50 in test [1] was found to be 116 nM; in the test listed under Rattus norvegicus, 99.3 nM. Regarding `COc1ccc(CCN(C)CCCOc2ccc(S(=O)(=O)c3ccoc3C(C)C)cc2)cc1OC`, 84.2 nM corresponded to half-maximal inhibition in the test listed under Rattus norvegicus (IC50).

For the molecule `CCCCN(CCCC)CCCOc1ccc(S(=O)(=O)c2c(C(C)C)cc3ccccn23)cc1`, the IC50 was found to be 0.99 nM in test [1] and 13.3 nM in the test listed under Rattus norvegicus. The corresponding values for `COc1ccc(CCN(C)CCCOc2ccc(S(=O)(=O)c3[nH]c4ccccc4c3C(C)C)cc2)cc1OC` are 2.2 nM and 37.5 nM. The corresponding values for `COc1ccc(CCNCCCOc2ccc(S(=O)(=O)c3c(C(C)C)oc4ccccc34)cc2)cc1OC` are 1.6 nM and 17.1 nM. With `CCCCN(CCCC)CCCOc1ccc(S(=O)(=O)c2cc3ccccc3nc2C(C)C)cc1`, the half-maximal inhibitory concentration (IC50) was 94 nM in test [1] and 198 nM in the test listed under Rattus norvegicus. For `COc1ccc(CCN(C)CCCOc2ccc(S(=O)(=O)c3cc4ccccc4nc3C(C)C)cc2)cc1OC`, in that order: 13.1 nM and 84.2 nM.

With `COc1ccc(CCN(C)CCCOc2ccc(S(=O)(=O)c3c(C(C)C)oc4ccccc34)cc2)cc1OC`, the results for the IC50 (in test [1]; in the test listed under Rattus norvegicus) were 0.65 nM and 20.2 nM, respectively.

On to `CC(C)c1nc2ccccc2cc1S(=O)(=O)c1ccc(OCCCNC(C)(C)C)cc1`, for which the IC50 in test [1] stood at 181 nM; in the test filed under Rattus norvegicus, 370 nM. Molecule `COc1ccc([C@@H]2Sc3ccccc3N(CCN(C)C)C(=O)[C@@H]2OC(C)=O)cc1` [DILTIAZEM] gave an IC50 in the test listed under Cavia porcellus [4] of 59 nM.

The molecule `CC(C)c1nn2ccccc2c1S(=O)(=O)c1ccc(OCCCNC(C)(C)C)cc1` displayed an IC50 in the test filed under Rattus norvegicus of 168 nM.

In the case of `CCCc1oc2ccccc2c1S(=O)(=O)c1ccc(OCCCN(C)CCc2ccc(OC)c(OC)c2)cc1`, the IC50 in test [1] worked out at 5.2 nM; in the test filed under Rattus norvegicus, 50.8 nM. The corresponding values for `COc1ccc(CCN(C)CCCOc2ccc(S(=O)(=O)c3c(C(C)C)[nH]c4ccccc34)cc2)cc1OC` are 10.9 nM and 19.1 nM. For `CCCCc1oc2ccccc2c1S(=O)(=O)c1ccc(OCCCN(C)CCc2ccc(OC)c(OC)c2)cc1`, in that order: 7.9 nM and 227 nM.
